Results as given in ChEMBL document CHEMBL1127831, “Synthesis and structure-activity relationships of new antitumor taxoids. Effects of cyclohexyl substitution at the C-3' and/or C-2 of taxotere (docetaxel)” (J Med Chem, 1994).
In brackets after ≈: the same amount, converted by molar mass.

Assays:
[1] = system: P388; test: In vitro cytotoxicity against murine P388 leukemia cell line; type: functional, cell-based; conditions: Mus musculus
How it was run: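 P388 cells kept in RPMI 1640 with 10% foetal calf serum, 10 μM 2-mercaptoethanol, 2 mM L-glutamine and penicillin/streptomycin. Seeded at 1×10^5 cells/mL and grown 96 h with various taxoid concentrations, each in quadruplicate. Viability read by 16 h neutral red (0.02%) uptake, SDS lysis and OD at 540 and 346 nm. IC50 for 50% growth inhibition taken from three separate experiments.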

[2] = Ratio of inhibition of the rate of microtubule disassembly by the compound to that of paclitaxel; type: functional
How it was run: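 Porcine brain tubulin, MAP-depleted on phosphocellulose, used at 9 μM in MES pH 6.8 buffer with glycerol, 6 mM MgCl2 and 1 mM GTP. Taxoid in ethanol (0.1–5 μM) was added, tubulin polymerized 30 min at 37 °C, then cooled to 6 °C. Depolymerization rate was taken from the turbidity (350 nm) decline slope. The IC50 for 50% rate decrease was divided by the paclitaxel IC50.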

[3] = system: P388; test: In vitro cytotoxicity against murine P388 doxorubicin resistant leukemia cell line; type: functional, cell-based; conditions: Mus musculus
How it was run: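 P388/Dox cells grown in RPMI 1640 with 10% foetal calf serum, 2-mercaptoethanol, L-glutamine and antibiotics, with doxorubicin 1 μg/mL kept in the medium. Seeded at 1×10^5 cells/mL and exposed 96 h to a range of taxoid concentrations, quadruplicate points. Neutral red 0.02% added for 16 h, cells lysed in 1% SDS, OD read at 540 and 346 nm. IC50 = 50% growth inhibition, from three separate experiments.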

| SMILES | IC50 ratio [2] | IC50 [1] [µg/mL] | IC50 [3] [µg/mL] |
| --- | --- | --- | --- |
| CC(=O)O[C@@]12CO[C@@H]1C[C@H](O)[C@@]1(C)C(=O)[C@H](O)C3=C(C)[C@@H](OC(=O)[C@H](O)[C@@H](NC(=O)OC(C)(C)C)c4ccccc4)C[C@@](O)([C@@H](OC(=O)c4ccccc4)[C@H]21)C3(C)C.O.O.O [DOCETAXEL] | 0.7 | 0.008 | 1.5 |
| CC(=O)O[C@@]12CO[C@@H]1C[C@H](O)[C@@]1(C)C(=O)[C@H](O)C3=C(C)[C@@H](OC(=O)[C@H](O)C(NC(=O)OC(C)(C)C)C4CCCCC4)C[C@@](O)([C@@H](OC(=O)C4CCCCC4)C12)C3(C)C (stereo not given in full) | 2 | 0.076 (≈ 0.0927 µM) | 3.6 (≈ 4.39 µM) |
| CC(=O)O[C@@]12CO[C@@H]1C[C@H](O)[C@@]1(C)C(=O)[C@H](O)C3=C(C)[C@@H](OC(=O)[C@H](O)C(NC(=O)OC(C)(C)C)C4CCCCC4)C[C@@](O)([C@@H](OC(=O)c4ccccc4)C12)C3(C)C (stereo not given in full) | 0.72 | 0.063 (≈ 0.0774 µM) | 3.1 (≈ 3.81 µM) |

Second part, led by results:

| IC50 ratio [2] | SMILES | IC50 [1] [µg/mL] | IC50 [3] [µg/mL] |
| --- | --- | --- | --- |
| 0.85 | CC(=O)O[C@@]12CO[C@@H]1C[C@H](O)[C@@]1(C)C(=O)[C@H](O)C3=C(C)[C@@H](OC(=O)[C@H](O)C(NC(=O)OC(C)(C)C)c4ccccc4)C[C@@](O)([C@@H](OC(=O)C4CCCCC4)C12)C3(C)C (stereo not given in full) | 0.09 (≈ 0.111 µM) | 6.3 (≈ 7.74 µM) |
| 1.7 | CC(=O)O[C@H]1C(=O)[C@@]2(C)C([C@H](OC(=O)C3CCCCC3)[C@]3(O)C[C@H](OC(=O)[C@H](O)C(NC(=O)c4ccccc4)c4ccccc4)C(C)=C1C3(C)C)[C@]1(OC(C)=O)CO[C@@H]1C[C@@H]2O (stereo not given in full) | 0.45 (≈ 0.523 µM) | 7.5 (≈ 8.72 µM) |
